Test results reported in ChEMBL document CHEMBL4304739, “Discovery of 3-(Indol-5-yl)-indazole Derivatives as Novel Myeloid Differentiation Protein 2/Toll-like Receptor 4 Antagonists for Treatment of Acute Lung Injury” (J Med Chem, 2019).
Activity calls are given as the source filed them.

Legend:
Toll-like receptor 4 = Toll-like receptor 4 (Homo sapiens, UniProt O00206); assay: Binding affinity to recombinant human C-terminal 10His-tagged TLR4 (Glu24 to Lys631 residues) expressed in mouse NS0 cells by surface plasmon resonance analysis
Sequence of Toll-like receptor 4 (O00206 whole entry): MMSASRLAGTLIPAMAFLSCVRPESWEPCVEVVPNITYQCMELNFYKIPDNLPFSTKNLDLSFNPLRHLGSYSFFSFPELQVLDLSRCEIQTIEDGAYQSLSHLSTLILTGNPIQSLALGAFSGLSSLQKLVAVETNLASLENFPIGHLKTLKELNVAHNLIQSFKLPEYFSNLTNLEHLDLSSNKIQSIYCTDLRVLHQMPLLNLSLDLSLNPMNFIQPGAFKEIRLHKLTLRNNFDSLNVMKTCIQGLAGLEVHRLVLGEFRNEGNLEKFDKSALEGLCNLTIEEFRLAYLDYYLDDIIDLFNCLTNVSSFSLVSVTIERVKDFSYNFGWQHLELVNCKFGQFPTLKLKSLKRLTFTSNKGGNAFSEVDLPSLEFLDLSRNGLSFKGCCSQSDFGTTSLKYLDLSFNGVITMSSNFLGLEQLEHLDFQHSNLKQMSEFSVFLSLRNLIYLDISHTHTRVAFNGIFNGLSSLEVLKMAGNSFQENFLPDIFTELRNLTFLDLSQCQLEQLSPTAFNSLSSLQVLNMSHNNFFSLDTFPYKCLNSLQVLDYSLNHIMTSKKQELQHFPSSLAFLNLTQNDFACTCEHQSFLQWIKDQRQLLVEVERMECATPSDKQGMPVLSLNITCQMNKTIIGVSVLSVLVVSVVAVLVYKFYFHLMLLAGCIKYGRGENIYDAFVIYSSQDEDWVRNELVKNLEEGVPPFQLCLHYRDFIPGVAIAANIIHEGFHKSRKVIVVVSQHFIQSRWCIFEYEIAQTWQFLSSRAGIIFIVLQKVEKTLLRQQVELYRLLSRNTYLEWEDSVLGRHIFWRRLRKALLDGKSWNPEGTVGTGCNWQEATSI

Mus musculus [1] = assay: Antiinflammatory activity in LPS-induced C57BL/6 mouse model of acute lung injury assessed as reduction in lung injury score at 5 to 10 mg/kg, iv pretreated for 15 mins followed by LPS stimulation and measured after 6 hrs; assay type: functional, organism-based
Outline: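 Male C57BL/6 mice (18−22 g; n=8 per group). Compound in 0.1% CMC-Na given by tail vein injection 15 min before intraperitoneal LPS (20 mg/kg); controls received saline. Mice were sacrificed 6 h after LPS, and serum and lung tissue were collected.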

Mus musculus [2] = assay: Antiinflammatory activity in LPS-induced C57BL/6 mouse model of acute lung injury assessed as reduction in IL12 mRNA level at 10 mg/kg, iv pretreated for 15 mins followed by LPS stimulation and measured after 6 hrs by SYBR green staining-based qRT-PCR analysis; assay type: functional, organism-based
Outline: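 Total lung RNA extracted, with DNase I removal of residual DNA. Quantitative PCR with mouse gene primers; each gene normalized to β-actin. C57BL/6 mice given compound iv 15 min before intraperitoneal LPS (20 mg/kg) and killed at 6 h.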

[3] = target: Activin receptor type-1B (Homo sapiens) (UniProt P36896); assay: Inhibition of wild-type human ACVR1B (S187 to I505 residues) expressed in bacterial expression system at 1 uM by Kinomescan method
Outline: (§1)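 KINOMEscan competition binding screen at 1 μM compound. Results reported as % of control = (test − positive control)/(DMSO negative control − positive control) × 100, where lower values mean stronger hits.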

[4] = target: RAC-alpha serine/threonine-protein kinase (Homo sapiens) (UniProt P31749); assay: Inhibition of wild-type human partial length AKT1 expressed in bacterial expression system at 1 uM by Kinomescan method; outline: as §1
[5] = target: RAC-beta serine/threonine-protein kinase (Homo sapiens) (UniProt P31751); assay: Inhibition of wild-type human partial length AKT2 expressed in bacterial expression system at 1 uM by Kinomescan method; outline: as §1
[6] = target: ALK tyrosine kinase receptor (Homo sapiens) (UniProt Q9UM73); assay: Inhibition of wild-type human partial length ALK (I1088 to E1409 residues) expressed in mammalian expression system at 1 uM by Kinomescan method
Sequence of ALK tyrosine kinase receptor (Homo sapiens) (Q9UM73 19-1620 limits assumed): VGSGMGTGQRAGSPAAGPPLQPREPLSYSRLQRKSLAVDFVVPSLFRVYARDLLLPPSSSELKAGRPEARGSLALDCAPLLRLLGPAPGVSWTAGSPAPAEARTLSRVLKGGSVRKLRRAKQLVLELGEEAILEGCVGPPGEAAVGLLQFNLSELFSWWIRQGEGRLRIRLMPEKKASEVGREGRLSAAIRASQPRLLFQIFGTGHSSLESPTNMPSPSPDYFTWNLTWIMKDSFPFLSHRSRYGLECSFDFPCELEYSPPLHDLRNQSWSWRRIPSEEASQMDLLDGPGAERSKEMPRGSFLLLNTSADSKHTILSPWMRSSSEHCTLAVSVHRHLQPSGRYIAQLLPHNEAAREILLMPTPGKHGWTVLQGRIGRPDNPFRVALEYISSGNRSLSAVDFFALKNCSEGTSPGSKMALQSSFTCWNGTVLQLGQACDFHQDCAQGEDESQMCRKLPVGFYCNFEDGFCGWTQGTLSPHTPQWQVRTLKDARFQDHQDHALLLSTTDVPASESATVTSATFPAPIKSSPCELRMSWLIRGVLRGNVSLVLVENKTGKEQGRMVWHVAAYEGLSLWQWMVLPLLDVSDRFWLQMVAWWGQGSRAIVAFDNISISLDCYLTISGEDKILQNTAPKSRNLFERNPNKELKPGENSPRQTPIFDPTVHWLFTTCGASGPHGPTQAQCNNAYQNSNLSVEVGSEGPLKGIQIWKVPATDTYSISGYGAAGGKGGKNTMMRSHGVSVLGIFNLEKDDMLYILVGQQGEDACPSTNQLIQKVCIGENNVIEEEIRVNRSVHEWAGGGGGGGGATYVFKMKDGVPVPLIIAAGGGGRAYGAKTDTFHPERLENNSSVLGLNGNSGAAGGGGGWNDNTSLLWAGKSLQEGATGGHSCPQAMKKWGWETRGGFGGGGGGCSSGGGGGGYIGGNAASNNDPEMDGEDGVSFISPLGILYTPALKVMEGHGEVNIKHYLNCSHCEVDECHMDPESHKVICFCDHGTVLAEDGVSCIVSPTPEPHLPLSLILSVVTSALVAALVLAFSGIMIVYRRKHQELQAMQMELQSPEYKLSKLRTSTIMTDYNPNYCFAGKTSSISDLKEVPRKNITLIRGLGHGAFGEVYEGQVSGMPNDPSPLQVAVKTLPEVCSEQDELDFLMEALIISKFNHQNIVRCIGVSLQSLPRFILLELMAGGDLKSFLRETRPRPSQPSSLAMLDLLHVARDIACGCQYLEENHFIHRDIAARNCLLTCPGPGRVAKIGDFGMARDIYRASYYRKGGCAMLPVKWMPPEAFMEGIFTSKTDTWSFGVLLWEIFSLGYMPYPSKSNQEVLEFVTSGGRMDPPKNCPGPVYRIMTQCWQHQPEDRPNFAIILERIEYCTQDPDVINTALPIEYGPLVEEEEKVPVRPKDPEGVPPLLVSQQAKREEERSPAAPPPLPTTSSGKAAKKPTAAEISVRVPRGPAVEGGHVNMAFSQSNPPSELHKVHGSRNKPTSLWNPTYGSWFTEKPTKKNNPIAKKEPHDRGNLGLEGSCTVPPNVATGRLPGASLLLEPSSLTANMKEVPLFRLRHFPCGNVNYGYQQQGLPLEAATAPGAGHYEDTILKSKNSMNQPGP
Outline: (§2)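 Binding-competition screen on the KINOMEscan platform, run by the provider, with the test compound at 1 μM. Readout is percent of control: (test signal − positive control signal)/(negative control signal − positive control signal) × 100. The DMSO negative control is set as 100% Ctrl and a control compound as 0% Ctrl. Lower values mean stronger hits.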

[7] = target: Fibroblast growth factor receptor 3 (Homo sapiens) (UniProt P22607); assay: Inhibition of wild-type human partial length FGFR3 (R442 to S771 residues) expressed in bacterial expression system at 1 uM by Kinomescan method; outline: as §2
[8] = target: Tyrosine-protein kinase JAK2 (Homo sapiens) (UniProt O60674); assay: Inhibition of wild-type human partial length JAK2 JH1 catalytic domain (A829 to G1132 residues) expressed in mammalian expression system at 1 uM by Kinomescan method; outline: as §2
[9] = target: Mitogen-activated protein kinase 10 (Homo sapiens) (UniProt P53779); assay: Inhibition of wild-type human partial length JNK3 (V28 to Q422 residues) expressed in mammalian expression system at 1 uM by Kinomescan method; outline: as §2
Sequence of Mitogen-activated protein kinase 10 (Homo sapiens) (P53779 whole entry, the tested form may be a part): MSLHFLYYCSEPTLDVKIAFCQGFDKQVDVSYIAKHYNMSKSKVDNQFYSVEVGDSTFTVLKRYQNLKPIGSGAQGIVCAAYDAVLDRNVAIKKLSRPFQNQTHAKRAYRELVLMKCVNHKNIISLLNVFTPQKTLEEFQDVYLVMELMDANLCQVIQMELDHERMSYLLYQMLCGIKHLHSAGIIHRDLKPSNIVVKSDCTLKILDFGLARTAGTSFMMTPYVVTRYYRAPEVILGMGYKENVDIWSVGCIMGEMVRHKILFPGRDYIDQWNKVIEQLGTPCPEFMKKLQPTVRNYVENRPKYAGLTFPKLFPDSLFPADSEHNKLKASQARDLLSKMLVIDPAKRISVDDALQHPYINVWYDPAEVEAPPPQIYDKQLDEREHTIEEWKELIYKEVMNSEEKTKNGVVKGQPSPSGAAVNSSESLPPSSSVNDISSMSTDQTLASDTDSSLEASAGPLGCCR

[10] = target: Mast/stem cell growth factor receptor Kit (Homo sapiens) (UniProt P10721); assay: Inhibition of wild-type human partial length KIT (I571 to D952 residues) expressed in bacterial expression system at 1 uM by Kinomescan method
Outline: (§3)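 KINOMEscan competition binding panel (98 kinases) run by the provider, compound screened once at 1 μM. Read-out is percent of control: [(test signal − positive control signal)/(negative control signal − positive control signal)] × 100. DMSO negative control sets 100% Ctrl and a control compound sets 0% Ctrl; lower values mean stronger hits.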

[11] = tested on: Mast/stem cell growth factor receptor Kit (Homo sapiens), P10721 [D816V]; assay: Inhibition of human partial length KIT D816V mutant (I571 to D952 residues) expressed in bacterial expression system at 1 uM by Kinomescan method; outline: as §3
[12] = target: MAP/microtubule affinity-regulating kinase 3 (Homo sapiens) (UniProt P27448); assay: Inhibition of wild-type human full length MARK3 (M1 to L729 residues) expressed in bacterial expression system at 1 uM by Kinomescan method; outline: as §1
Sequence of MAP/microtubule affinity-regulating kinase 3 (Homo sapiens) (P27448 whole entry, looked up, the tested form may be a part): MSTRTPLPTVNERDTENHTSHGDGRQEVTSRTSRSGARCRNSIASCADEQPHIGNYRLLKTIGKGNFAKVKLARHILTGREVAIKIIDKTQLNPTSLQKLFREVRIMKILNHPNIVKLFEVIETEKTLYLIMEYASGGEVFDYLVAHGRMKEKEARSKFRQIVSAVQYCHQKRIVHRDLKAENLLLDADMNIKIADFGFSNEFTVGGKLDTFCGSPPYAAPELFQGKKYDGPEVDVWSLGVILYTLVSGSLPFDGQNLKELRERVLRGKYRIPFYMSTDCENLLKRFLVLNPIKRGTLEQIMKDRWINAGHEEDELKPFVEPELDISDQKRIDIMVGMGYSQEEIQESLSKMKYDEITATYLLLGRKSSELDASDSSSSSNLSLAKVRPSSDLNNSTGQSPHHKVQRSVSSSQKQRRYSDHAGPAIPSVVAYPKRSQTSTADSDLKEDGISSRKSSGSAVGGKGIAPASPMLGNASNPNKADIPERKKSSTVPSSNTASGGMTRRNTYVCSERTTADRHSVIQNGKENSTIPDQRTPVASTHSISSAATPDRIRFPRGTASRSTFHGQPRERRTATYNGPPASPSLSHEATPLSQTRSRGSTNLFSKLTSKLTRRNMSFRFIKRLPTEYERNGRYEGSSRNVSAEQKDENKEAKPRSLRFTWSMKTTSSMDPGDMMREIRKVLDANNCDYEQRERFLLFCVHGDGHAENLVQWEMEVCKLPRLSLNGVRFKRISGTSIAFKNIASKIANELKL

[13] = target: Dual specificity mitogen-activated protein kinase kinase 1 (Homo sapiens) (UniProt Q02750); assay: Inhibition of wild-type human full length MEK1 (M1 to V393 residues) expressed in mammalian expression system at 1 uM by Kinomescan method; outline: as §1
[14] = target: MAP kinase-interacting serine/threonine-protein kinase 1 (Homo sapiens) (UniProt Q9BUB5); assay: Inhibition of wild-type human full length MKNK1 (M1 to L424 residues) expressed in mammalian expression system at 1 uM by Kinomescan method; outline: as §1
[15] = target: Cyclin-dependent kinase 16 (Homo sapiens) (UniProt Q00536); assay: Inhibition of wild-type human partial length PCTK1 (G160 to A474 residues) expressed in mammalian expression system at 1 uM by Kinomescan method; outline: as §2
[16] = target: Serine/threonine-protein kinase PLK1 (Homo sapiens) (UniProt P53350); assay: Inhibition of wild-type human partial length PLK1 (A33 to F325 residues) expressed in mammalian expression system at 1 uM by Kinomescan method; outline: as §2
[17] = target: Serine/threonine-protein kinase RIO2 (Homo sapiens) (UniProt Q9BVS4); assay: Inhibition of wild-type human partial length RIOK2 (M1 to D313 residues) expressed in mammalian expression system at 1 uM by Kinomescan method; outline: as §2
[18] = target: NUAK family SNF1-like kinase 2 (Homo sapiens) (UniProt Q9H093); assay: Inhibition of wild-type human partial length SNARK (P22 to A333 residues) expressed in mammalian expression system at 1 uM by Kinomescan method
Sequence of NUAK family SNF1-like kinase 2 (Homo sapiens) (Q9H093 whole entry, the tested form may be a part): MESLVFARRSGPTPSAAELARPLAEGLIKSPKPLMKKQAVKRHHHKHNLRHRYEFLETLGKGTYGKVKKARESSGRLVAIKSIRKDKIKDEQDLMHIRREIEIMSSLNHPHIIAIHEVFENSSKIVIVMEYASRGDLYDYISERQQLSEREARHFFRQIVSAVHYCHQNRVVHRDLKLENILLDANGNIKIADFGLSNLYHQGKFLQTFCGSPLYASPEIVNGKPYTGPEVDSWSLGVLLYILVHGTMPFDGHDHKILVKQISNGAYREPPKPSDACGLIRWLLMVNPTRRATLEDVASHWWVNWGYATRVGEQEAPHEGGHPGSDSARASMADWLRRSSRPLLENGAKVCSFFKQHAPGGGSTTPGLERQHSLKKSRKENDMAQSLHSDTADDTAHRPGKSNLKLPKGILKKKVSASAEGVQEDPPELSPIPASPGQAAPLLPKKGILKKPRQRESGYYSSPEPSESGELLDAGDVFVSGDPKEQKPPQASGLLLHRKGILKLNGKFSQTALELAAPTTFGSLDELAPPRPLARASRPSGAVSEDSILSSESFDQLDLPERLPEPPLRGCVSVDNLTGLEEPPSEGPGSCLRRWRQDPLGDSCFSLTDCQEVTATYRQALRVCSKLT
Outline: (§4)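 Single-concentration screen at 1 μM on the KINOMEscan panel (98 kinases), run by the platform provider. Results are given as percent of control: % Ctrl = [(test signal − positive control signal)/(negative control signal − positive control signal)] × 100. DMSO serves as negative control (100% Ctrl) and a control compound as positive control (0% Ctrl). Lower values mean stronger binding hits.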

[19] = target: SRSF protein kinase 3 (Homo sapiens) (UniProt Q9UPE1); assay: Inhibition of wild-type human partial length SRPK3 (P41 to P567 residues) expressed in bacterial expression system at 1 uM by Kinomescan method; outline: as §4
[20] = target: TGF-beta receptor type-1 (Homo sapiens) (UniProt P36897); assay: Inhibition of wild-type human partial length TGFBR1 (D179 to M503 residues) expressed in bacterial expression system at 1 uM by Kinomescan method; outline: as §4
[21] = target: High affinity nerve growth factor receptor (Homo sapiens) (UniProt P04629); assay: Inhibition of wild-type human partial length TRKA (G475 to G790 residues) expressed in mammalian expression system at 1 uM by Kinomescan method; outline: as §4
Sequence of High affinity nerve growth factor receptor (Homo sapiens) (P04629 33-796 limits assumed): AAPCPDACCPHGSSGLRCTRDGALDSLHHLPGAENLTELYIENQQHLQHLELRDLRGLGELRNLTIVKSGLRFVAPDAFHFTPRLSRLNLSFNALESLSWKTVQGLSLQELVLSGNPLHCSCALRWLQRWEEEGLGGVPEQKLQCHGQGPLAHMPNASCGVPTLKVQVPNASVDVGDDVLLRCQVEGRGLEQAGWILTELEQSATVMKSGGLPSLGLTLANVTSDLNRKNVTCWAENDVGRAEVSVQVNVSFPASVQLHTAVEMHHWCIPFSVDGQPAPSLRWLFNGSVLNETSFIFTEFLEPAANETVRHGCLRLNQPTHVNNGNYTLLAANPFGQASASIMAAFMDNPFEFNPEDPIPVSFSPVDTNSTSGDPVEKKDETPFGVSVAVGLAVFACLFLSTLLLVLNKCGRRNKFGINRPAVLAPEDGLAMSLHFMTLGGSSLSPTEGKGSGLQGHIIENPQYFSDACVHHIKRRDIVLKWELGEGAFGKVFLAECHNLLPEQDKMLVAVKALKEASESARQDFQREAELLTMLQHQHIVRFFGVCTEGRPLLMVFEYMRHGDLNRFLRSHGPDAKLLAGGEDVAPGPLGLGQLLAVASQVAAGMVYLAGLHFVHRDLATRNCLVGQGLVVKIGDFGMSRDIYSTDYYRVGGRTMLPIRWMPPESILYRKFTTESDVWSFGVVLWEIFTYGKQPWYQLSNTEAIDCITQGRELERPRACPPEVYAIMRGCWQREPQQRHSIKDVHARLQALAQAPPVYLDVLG

O=C(Nc1ccc2[nH]nc(-c3ccc4[nH]ccc4c3)c2c1)c1c(Cl)cccc1Cl
146 µM: Kd (Toll-like receptor 4)
active: Activity (Mus musculus [1]) | Activity (Mus musculus [2])
inactive: inhibition [3] | inhibition [4] | inhibition [5] | inhibition [6] | inhibition [7] | inhibition [8] | inhibition [9] | inhibition [10] | inhibition [11] | inhibition [12] | inhibition [13] | inhibition [14] | inhibition [15] | inhibition [16] | inhibition [17] | inhibition [18] | inhibition [19] | inhibition [20] | inhibition [21]
